Measured values reported in ChEMBL document CHEMBL3085754, “Clicking 3'-azidothymidine into novel potent inhibitors of human immunodeficiency virus” (J Med Chem, 2013).
Calls of active or inactive are those of the source. No cut-off for these calls is given here.

How the values were obtained:
[1] = tested on: Human immunodeficiency virus 1; assay: Antiviral activity against wild type Human immunodeficiency virus 1 expressing p24 infected in human HeLa P4/R5 cells preincubated for 16 hrs prior to virus infection measured after 48 hrs by beta-galactosidase-based single replication cycle assay; format: functional, organism-based; conditions: Human immunodeficiency virus 1, P4/R5
Procedure, shortened: (§1)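 P4R5 indicator cells express CD4, CXCR4, CCR5 and an HIV LTR-driven β-galactosidase reporter, and were kept in DMEM/10% FBS with puromycin. Cells were seeded at 5×10^3 per well and exposed to varying drug concentrations for 16 h. They were then inoculated with 25 ng HIV-1 p24 per well. Infection was quantified 48 h post-infection by fluorescence-based β-galactosidase detection.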

[2] = Therapeutic index, ratio of CC50 for human CEM-SS cells to EC50 for Human immunodeficiency virus 1 3B; format: cell-based; conditions: read-out: Ratio CC50/EC50
[3] = tested on: CEM-SS; assay: Cytotoxicity against human CEM-SS cells assessed as cell viability after 6 days by MTS assay; format: cell-based; conditions: cem-ss, 144 h
[4] = tested on: Human immunodeficiency virus 1; assay: Antiviral activity against Human immunodeficiency virus 1 3B infected in human CEM-SS cells assessed as inhibition of virus-induced cytopathic effect after 6 days by MTS assay; format: functional, organism-based; conditions: 144 h
[5] = tested on: CEM-SS; assay: Cytotoxicity against human CEM-SS cells assessed as cell viability at 10 uM after 6 days by MTS assay relative to control; format: cell-based; conditions: 144 h
[6] = tested on: Human immunodeficiency virus 1; assay: Antiviral activity against Human immunodeficiency virus 1 3B infected in human CEM-SS cells assessed as inhibition of virus-induced cytopathic effect at 10 uM after 6 days by MTS assay relative to control; format: functional; conditions: 144 h
[7] = tested on: Human immunodeficiency virus 1; assay: Antiviral activity against wild type Human immunodeficiency virus 1 expressing p24 infected in human HeLa P4/R5 cells up to 10 uM preincubated for 16 hrs prior to virus infection measured after 48 hrs by beta-galactosidase-based single replication cycle assay; format: functional, organism-based; procedure, shortened: as §1
[8] = tested on: Human immunodeficiency virus 1; assay: Ratio of EC50 for NNRTI-resistant Human immunodeficiency virus 1 to EC50 for wild type Human immunodeficiency virus 1 expressing p24; format: functional
[9] = tested on: Human immunodeficiency virus 1; assay: Antiviral activity against NNRTI-resistant Human immunodeficiency virus 1; format: functional, organism-based
[10] = target: Human immunodeficiency virus type 1 reverse transcriptase (Human immunodeficiency virus 1) (UniProt Q72547); assay: Binding affinity to HIV1 reverse transcriptase assessed as compound incorporation into DNA by primer extension assay

| SMILES | Activity [5] [%] | inhibition at 10 µM [6] [%] | also measured |
| --- | --- | --- | --- |
| Cc1cn([C@H]2C[C@H](n3nncc3-c3cc4ccccc4c4ccccc34)[C@@H](CO)O2)c(=O)[nH]c1=O | 100 | 100 | EC50 [1]: > 5 µM; selectivity ratio [2]: 210; CC50 [3]: 21 µM; EC50 [4]: 0.1 µM |
| Cc1cn([C@H]2C[C@H](n3nncc3C3(O)c4ccccc4-c4ccccc43)[C@@H](CO)O2)c(=O)[nH]c1=O | 97 | 0 | – |
| COc1ccc2ccc(OCc3cnnn3[C@H]3C[C@H](n4cc(C)c(=O)[nH]c4=O)O[C@@H]3CO)cc2c1 | 99 | 10 | – |
| Cc1cn([C@H]2C[C@H](n3cc(-c4ccc5[nH]ccc5c4)nn3)[C@@H](CO)O2)c(=O)[nH]c1=O | 100 | 35 | – |
| Cc1cn([C@H]2C[C@H](n3nncc3-c3ccc(Cl)c(Cl)c3)[C@@H](CO)O2)c(=O)[nH]c1=O | 100 | 31 | Activity [7]: inactive |
| Cc1cn([C@H]2C[C@H](n3nncc3COc3ccc4ccccc4c3)[C@@H](CO)O2)c(=O)[nH]c1=O | 95 | 88 | Ratio EC50 [8]: <0.5; EC50 [9]: 2.4 µM; EC50 [1]: > 5 µM; selectivity ratio [2]: 37; CC50 [3]: 70 µM; EC50 [4]: 1.9 µM |
| COc1ccc2cc(OCc3cn([C@H]4C[C@H](n5cc(C)c(=O)[nH]c5=O)O[C@@H]4CO)nn3)ccc2c1 | 100 | 0 | – |
| Cc1cn([C@H]2C[C@H](n3cc(-c4ccccc4)nn3)[C@@H](CO)O2)c(=O)[nH]c1=O | 100 | 24 | – |
| Cc1cn([C@H]2C[C@H](n3nncc3C3CCCCC3)[C@@H](CO)O2)c(=O)[nH]c1=O | 88 | 43 | Activity [7]: inactive |
| COc1ccc2cc(-c3cnnn3[C@H]3C[C@H](n4cc(C)c(=O)[nH]c4=O)O[C@@H]3CO)ccc2c1 | 100 | 43 | Ratio EC50 [8]: 0.4; EC50 [9]: 1.8 µM; EC50 [1]: 4.1 µM |
| COc1ccc2cc(OCc3cnnn3[C@H]3C[C@H](n4cc(C)c(=O)[nH]c4=O)O[C@@H]3CO)ccc2c1 | 100 | 57 | Activity [7]: inactive |
| Cc1cn([C@H]2C[C@H](n3cc(C4(O)c5ccccc5-c5ccccc54)nn3)[C@@H](CO)O2)c(=O)[nH]c1=O | 100 | 11 | – |
| Cc1cn([C@H]2C[C@H](n3cc(COc4cccc5ccccc45)nn3)[C@@H](CO)O2)c(=O)[nH]c1=O | 100 | 5 | – |
| Cc1cn([C@H]2C[C@H](n3nncc3C3CC3)[C@@H](CO)O2)c(=O)[nH]c1=O | 100 | 17 | – |
| Cc1cn([C@H]2C[C@H](n3nncc3COc3ccccc3)[C@@H](CO)O2)c(=O)[nH]c1=O | 100 | 51 | – |
| Cc1cn([C@H]2C[C@H](n3cc(COc4ccccc4)nn3)[C@@H](CO)O2)c(=O)[nH]c1=O | 85 | 7 | – |
| COc1ccc2ccc(OCc3cn([C@H]4C[C@H](n5cc(C)c(=O)[nH]c5=O)O[C@@H]4CO)nn3)cc2c1 | 100 | 0 | – |
| COc1ccc2cc(-c3cn([C@H]4C[C@H](n5cc(C)c(=O)[nH]c5=O)O[C@@H]4CO)nn3)ccc2c1 | 95 | 35 | – |
| Cc1cn([C@H]2C[C@H](n3cc(-c4ccc(-c5ccccc5)cc4)nn3)[C@@H](CO)O2)c(=O)[nH]c1=O | 88 | 91 | – |
| Cc1cn([C@H]2C[C@H](n3cc(-c4ccc(Oc5ccccc5)cc4)nn3)[C@@H](CO)O2)c(=O)[nH]c1=O | 100 | 0 | – |
| Cc1cn([C@H]2C[C@H](n3cc(-c4cccc5ccccc45)nn3)[C@@H](CO)O2)c(=O)[nH]c1=O | 100 | 1 | – |

| SMILES | Activity [5] [%] | inhibition at 10 µM [6] [%] | also measured |
| --- | --- | --- | --- |
| Cc1cn([C@H]2C[C@H](n3cc(COc4ccc5ccccc5c4)nn3)[C@@H](CO)O2)c(=O)[nH]c1=O | 100 | 0 | – |
| Cc1cn([C@H]2C[C@H](n3cc(C4CC4)nn3)[C@@H](CO)O2)c(=O)[nH]c1=O | 100 | 1 | – |
| Cc1cn([C@H]2C[C@H](n3cc(-c4cc5ccccc5c5ccccc45)nn3)[C@@H](CO)O2)c(=O)[nH]c1=O | 100 | 42 | Ratio EC50 [8]: 0.2; EC50 [9]: 1 µM; EC50 [1]: 4.7 µM |
| Cc1cn([C@H]2C[C@H](n3cc(CO)nn3)[C@@H](CO)O2)c(=O)[nH]c1=O | 100 | 5 | – |
| Cc1cn([C@H]2C[C@H](n3cc(-c4ccc(Cl)c(Cl)c4)nn3)[C@@H](CO)O2)c(=O)[nH]c1=O | 100 | 6 | – |
| Cc1cn([C@H]2C[C@H](n3nncc3-c3ccnc4ccccc34)[C@@H](CO)O2)c(=O)[nH]c1=O | 94 | 74 | – |
| Cc1cn([C@H]2C[C@H](n3nncc3CO)[C@@H](CO)O2)c(=O)[nH]c1=O | 100 | 0 | – |
| Cc1cn([C@H]2C[C@H](n3cc(-c4ccnc5ccccc45)nn3)[C@@H](CO)O2)c(=O)[nH]c1=O | 100 | 44 | – |
| Cc1cn([C@H]2C[C@H](n3nncc3-c3ccc(-c4ccccc4)cc3)[C@@H](CO)O2)c(=O)[nH]c1=O | 80 | 63 | Activity [7]: inactive |
| Cc1cn([C@H]2C[C@H](n3nncc3-c3ccc4[nH]ccc4c3)[C@@H](CO)O2)c(=O)[nH]c1=O | 82 | 12 | – |
| COC(=O)C(Cc1ccc(OCc2cnnn2[C@H]2C[C@H](n3cc(C)c(=O)[nH]c3=O)O[C@@H]2CO)cc1)NC(=O)OC(C)(C)C (stereo partly drawn) | 90 | 17 | – |
| Cc1cn([C@H]2C[C@H](n3nncc3-c3ccc(Cl)cc3)[C@@H](CO)O2)c(=O)[nH]c1=O | 100 | 23 | – |
| COC(=O)C(Cc1ccc(OCc2cn([C@H]3C[C@H](n4cc(C)c(=O)[nH]c4=O)O[C@@H]3CO)nn2)cc1)NC(=O)OC(C)(C)C (stereo partly drawn) | 99 | 0 | – |
| Cc1cn([C@H]2C[C@H](n3nncc3-c3ccc(Oc4ccccc4)cc3)[C@@H](CO)O2)c(=O)[nH]c1=O | 97 | 67 | Activity [7]: inactive |
| Cc1cn([C@H]2C[C@H](n3cc(-c4ccc(Cl)cc4)nn3)[C@@H](CO)O2)c(=O)[nH]c1=O | 100 | 0 | – |
| Cc1cn([C@H]2C[C@H](n3nncc3COc3cccc4ccccc34)[C@@H](CO)O2)c(=O)[nH]c1=O | 93 | 42 | Activity [7]: inactive |
| Cc1cn([C@H]2C[C@H](n3nncc3-c3ccc4ccccc4c3)[C@@H](CO)O2)c(=O)[nH]c1=O | 100 | 37 | – |
| Cc1cn([C@H]2C[C@H](n3cc(-c4ccc5ccccc5c4)nn3)[C@@H](CO)O2)c(=O)[nH]c1=O | 98 | 33 | Ratio EC50 [8]: 0.3; EC50 [9]: 2.1 µM; EC50 [1]: 7.2 µM |
| Cc1cn([C@H]2C[C@H](n3nncc3-c3ccccc3)[C@@H](CO)O2)c(=O)[nH]c1=O | 100 | 44 | – |
| Cc1cn([C@H]2C[C@H](n3cc(C4CCCCC4)nn3)[C@@H](CO)O2)c(=O)[nH]c1=O | 100 | 0 | – |
| Cc1cn([C@H]2C[C@H](N=[N+]=[N-])[C@@H](COP(=O)(O)OP(=O)(O)OP(=O)(O)O)O2)c(=O)[nH]c1=O | – | – | Activity [10]: Active |
